Assay results from different studies.
Each line is one published result; the experiments were not run side by side.
Target: Phosphatidylinositol 4-phosphate 3-kinase C2 domain-containing subunit beta (PIK3C2B, Homo sapiens, UniProt O00750)

SMILES | assay | conditions | quantity | value
CC#CC(=O)N1CCC[C@H]1c1nc(-c2ccc(C(=O)Nc3ccccn3)cc2)c2c(N)nccn12 | enzyme activity, inhibitor | 1 µM | inhibition | 0%
C#Cc1cnc(Nc2ccnc(CO)c2)nc1Nc1ccccc1S(C)(=O)=NC#N (centres unmarked) | cell-free assay | 1 µM | remaining signal | 100%
CN1CCN(C(=O)c2ccc(NC(=O)Nc3ccc(N(C)c4ccnc(Nc5ccc(CS(C)(=O)=O)cc5)n4)cc3)cc2)CC1 | binding | 1 µM | remaining binding | 100%
C1=C/COCc2cc(ccc2OCCN2CCCC2)Nc2nccc(n2)-c2cccc(c2)COC/1 | binding | 0.1 µM | remaining binding | 87%
CCCCC(=O)Nc1ccc(-c2ccc3ncn(CCC)c(=O)c3c2)cn1 | binding, competition with immobilised ligand | 0.5 µM | remaining binding | 100%
C[C@H]1CC[C@H](n2c3cnccc3c3cnc(Nc4ccc5c(n4)CCN(C(=O)CO)C5)nc32)CC1 | cell-free assay | 1 µM | remaining signal | 100%
C=CC(=O)N1CCC([C@@H]2CCNc3c(C(N)=O)c(-c4ccc(Oc5ccccc5)cc4)nn32)CC1 | enzyme activity, inhibitor | 1 µM | inhibition | 0%
N#Cc1ccc(NC(=O)Nc2ccccc2)cc1 | cell-free assay, competition with immobilised ligand | 25 µM | remaining binding | 79%
